Results as given in ChEMBL document CHEMBL5108039, “Piperazine tethered bergenin heterocyclic hybrids: design, synthesis, anticancer activity, and molecular docking studies” (RSC Med Chem, 2022).

Legend:
HCT-15 = test: Cytotoxicity against human HCT-15 cells assessed as cell growth inhibition; format: functional, cell-based
Procedure, shortened: (§1)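 Compounds were dissolved in sterile DMSO as 10 mg ml−1 stocks and tested for in vitro growth inhibition of human cancer cell lines. Doxorubicin was the standard drug and DMSO (0.01%) the vehicle control. IC50 values are reported as means.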

SCC-9 [1] = test: Cell cycle arrest in human SCC-9 cells assessed as accumulation at S phase at 0.5 uM incubated for 24 hrs by flow cytometry (reference value: 14.4 %); format: functional
CAL-27 [2] = test: Induction of apoptosis in human CAL-27 cells assessed as early apoptotic cells at 0.5 uM incubated for 24 hrs by Annexin V-FITC/PI staining based flow cytometric analysis (reference value: 0.1 %); format: functional
Procedure, shortened: (§2)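 CAL27 cells were treated with vehicle, doxorubicin or test compounds at 10–63 μM, and apoptosis was assessed by annexin V–FITC/PI staining with flow cytometry. Cells were scored as live, early apoptotic, late apoptotic or necrotic. The vehicle was DMSO (0.01%).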

CAL-27 [3] = test: Cell cycle arrest in human CAL-27 cells assessed as accumulation at G2/M phase at 0.5 uM incubated for 24 hrs by flow cytometry (reference value: 11.9 %); format: functional
CAL-27 [4] = test: Cell cycle arrest in human CAL-27 cells assessed as accumulation at S phase at 0.5 uM incubated for 24 hrs by flow cytometry (reference value: 3.6 %); format: functional
SCC-9 [5] = test: Induction of apoptosis in human SCC-9 cells assessed as late apoptotic cells at 0.5 uM incubated for 24 hrs by Annexin V-FITC/PI staining based flow cytometric analysis (reference value: 1.4 %); format: functional
SCC-9 [6] = test: Induction of apoptosis in human SCC-9 cells assessed as necrotic cells at 0.5 uM incubated for 24 hrs by Annexin V-FITC/PI staining based flow cytometric analysis (reference value: 0.1 %); format: functional
SCC-9 [7] = test: Cell cycle arrest in human SCC-9 cells assessed as accumulation at G2/M phase at 0.5 uM incubated for 24 hrs by flow cytometry (reference value: 14.2 %); format: functional
SCC-9 [8] = test: Induction of apoptosis in human SCC-9 cells assessed as live cells at 0.5 uM incubated for 24 hrs by Annexin V-FITC/PI staining based flow cytometric analysis (reference value: 95.7 %); format: functional
CAL-27 [9] = test: Cytotoxicity against human CAL-27 cells assessed as cell growth inhibition; format: functional, cell-based; procedure, shortened: as §1
CAL-27 [10] = test: Induction of apoptosis in human CAL-27 cells assessed as late apoptotic cells at 0.5 uM incubated for 24 hrs by Annexin V-FITC/PI staining based flow cytometric analysis (reference value: 0.1 %); format: functional; procedure, shortened: as §2
[11] = Cytotoxicity against human BEAS-2B cells assessed as cell growth inhibition; format: toxicity, cell-based
Procedure, shortened: (§3)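 Compounds were dissolved in sterile DMSO as 10 mg ml−1 stocks and tested in vitro for cytotoxicity in a cell-line panel, with DMSO (0.01%) as vehicle control and doxorubicin as standard. Mean IC50 values were reported, and the normal lung epithelial cells were tested up to 100 μM.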

CAL-27 [12] = test: Cell cycle arrest in human CAL-27 cells assessed as accumulation at G0/G1 phase at 0.5 uM incubated for 24 hrs by flow cytometry (reference value: 77.6 %); format: functional
A549 = test: Cytotoxicity against human A549 cells assessed as cell growth inhibition; format: functional, cell-based; procedure, shortened: as §3
CAL-27 [13] = test: Induction of apoptosis in human CAL-27 cells assessed as necrotic cells at 0.5 uM incubated for 24 hrs by Annexin V-FITC/PI staining based flow cytometric analysis (reference value: 0.0 %); format: functional; procedure, shortened: as §2
SCC-9 [14] = test: Induction of apoptosis in human SCC-9 cells assessed as early apoptotic cells at 0.5 uM incubated for 24 hrs by Annexin V-FITC/PI staining based flow cytometric analysis (reference value: 2.8 %); format: functional
CAL-27 [15] = test: Induction of apoptosis in human CAL-27 cells assessed as live cells at 0.5 uM incubated for 24 hrs by Annexin V-FITC/PI staining based flow cytometric analysis (reference value: 99.8 %); format: functional; procedure, shortened: as §2
SCC-9 [16] = test: Cell cycle arrest in human SCC-9 cells assessed as accumulation at G0/G1 phase at 0.5 uM incubated for 24 hrs by flow cytometry (reference value: 70.8 %); format: functional
SCC-9 [17] = test: Cytotoxicity against human SCC-9 cells assessed as cell growth inhibition; format: functional, cell-based; procedure, shortened: as §1
SCC-9 [18] = test: Induction of apoptosis in human SCC-9 cells assessed as early apoptotic cells at 17 uM incubated for 24 hrs by Annexin V-FITC/PI staining based flow cytometric analysis (reference value: 2.8 %); format: functional
CAL-27 [19] = test: Induction of apoptosis in human CAL-27 cells assessed as late apoptotic cells at 34 uM incubated for 24 hrs by Annexin V-FITC/PI staining based flow cytometric analysis (reference value: 0.1 %); format: functional; procedure, shortened: as §2
SCC-9 [20] = test: Induction of apoptosis in human SCC-9 cells assessed as live cells at 17 uM incubated for 24 hrs by Annexin V-FITC/PI staining based flow cytometric analysis (reference value: 95.7 %); format: functional
CAL-27 [21] = test: Induction of apoptosis in human CAL-27 cells assessed as necrotic cells at 10 uM incubated for 24 hrs by Annexin V-FITC/PI staining based flow cytometric analysis (reference value: 0.0 %); format: functional; procedure, shortened: as §2
SCC-9 [22] = test: Induction of apoptosis in human SCC-9 cells assessed as late apoptotic cells at 34 uM incubated for 24 hrs by Annexin V-FITC/PI staining based flow cytometric analysis (reference value: 1.4 %); format: functional
SCC-9 [23] = test: Cell cycle arrest in human SCC-9 cells assessed as accumulation at G2/M phase at 34 uM incubated for 24 hrs by flow cytometry (reference value: 14.2 %); format: functional
SCC-9 [24] = test: Cell cycle arrest in human SCC-9 cells assessed as accumulation at S phase at 34 uM incubated for 24 hrs by flow cytometry (reference value: 14.4 %); format: functional
CAL-27 [25] = test: Cell cycle arrest in human CAL-27 cells assessed as accumulation at G2/M phase at 10 uM incubated for 24 hrs by flow cytometry (reference value: 11.9 %); format: functional
CAL-27 [26] = test: Induction of apoptosis in human CAL-27 cells assessed as early apoptotic cells at 10 uM incubated for 24 hrs by Annexin V-FITC/PI staining based flow cytometric analysis (reference value: 0.1 %); format: functional; procedure, shortened: as §2
SCC-9 [27] = test: Cell cycle arrest in human SCC-9 cells assessed as accumulation at G2/M phase at 17 uM incubated for 24 hrs by flow cytometry (reference value: 14.2 %); format: functional
CAL-27 [28] = test: Cell cycle arrest in human CAL-27 cells assessed as accumulation at G2/M phase at 34 uM incubated for 24 hrs by flow cytometry (reference value: 11.9 %); format: functional
SCC-9 [29] = test: Induction of apoptosis in human SCC-9 cells assessed as live cells at 34 uM incubated for 24 hrs by Annexin V-FITC/PI staining based flow cytometric analysis (reference value: 95.7 %); format: functional
CAL-27 [30] = test: Induction of apoptosis in human CAL-27 cells assessed as live cells at 10 uM incubated for 24 hrs by Annexin V-FITC/PI staining based flow cytometric analysis (reference value: 99.8 %); format: functional; procedure, shortened: as §2
CAL-27 [31] = test: Cell cycle arrest in human CAL-27 cells assessed as accumulation at S phase at 34 uM incubated for 24 hrs by flow cytometry (reference value: 3.6 %); format: functional
CAL-27 [32] = test: Induction of apoptosis in human CAL-27 cells assessed as live cells at 34 uM incubated for 24 hrs by Annexin V-FITC/PI staining based flow cytometric analysis (reference value: 99.8 %); format: functional; procedure, shortened: as §2
SCC-9 [33] = test: Cell cycle arrest in human SCC-9 cells assessed as accumulation at S phase at 17 uM incubated for 24 hrs by flow cytometry (reference value: 14.4 %); format: functional
SCC-9 [34] = test: Induction of apoptosis in human SCC-9 cells assessed as necrotic cells at 34 uM incubated for 24 hrs by Annexin V-FITC/PI staining based flow cytometric analysis (reference value: 0.1 %); format: functional
CAL-27 [35] = test: Induction of apoptosis in human CAL-27 cells assessed as late apoptotic cells at 10 uM incubated for 24 hrs by Annexin V-FITC/PI staining based flow cytometric analysis (reference value: 0.1 %); format: functional; procedure, shortened: as §2
CAL-27 [36] = test: Induction of apoptosis in human CAL-27 cells assessed as early apoptotic cells at 34 uM incubated for 24 hrs by Annexin V-FITC/PI staining based flow cytometric analysis (reference value: 0.1 %); format: functional; procedure, shortened: as §2
SCC-9 [37] = test: Induction of apoptosis in human SCC-9 cells assessed as early apoptotic cells at 34 uM incubated for 24 hrs by Annexin V-FITC/PI staining based flow cytometric analysis (reference value: 2.8 %); format: functional
CAL-27 [38] = test: Induction of apoptosis in human CAL-27 cells assessed as necrotic cells at 34 uM incubated for 24 hrs by Annexin V-FITC/PI staining based flow cytometric analysis (reference value: 0.0 %); format: functional
SCC-9 [39] = test: Cell cycle arrest in human SCC-9 cells assessed as accumulation at G0/G1 phase at 17 uM incubated for 24 hrs by flow cytometry (reference value: 70.8 %); format: functional
SCC-9 [40] = test: Induction of apoptosis in human SCC-9 cells assessed as late apoptotic cells at 17 uM incubated for 24 hrs by Annexin V-FITC/PI staining based flow cytometric analysis (reference value: 1.4 %); format: functional
SCC-9 [41] = test: Induction of apoptosis in human SCC-9 cells assessed as necrotic cells at 17 uM incubated for 24 hrs by Annexin V-FITC/PI staining based flow cytometric analysis (reference value: 0.1 %); format: functional
CAL-27 [42] = test: Cell cycle arrest in human CAL-27 cells assessed as accumulation at S phase at 10 uM incubated for 24 hrs by flow cytometry (reference value: 3.6 %); format: functional
CAL-27 [43] = test: Cell cycle arrest in human CAL-27 cells assessed as accumulation at G0/G1 phase at 10 uM incubated for 24 hrs by flow cytometry (reference value: 77.6 %); format: functional
MCF7 = test: Cytotoxicity against human MCF7 cells assessed as cell growth inhibition; format: functional, cell-based; procedure, shortened: as §1
CAL-27 [44] = test: Cell cycle arrest in human CAL-27 cells assessed as accumulation at G0/G1 phase at 34 uM incubated for 24 hrs by flow cytometry (reference value: 77.6 %); format: functional
SCC-9 [45] = test: Cell cycle arrest in human SCC-9 cells assessed as accumulation at G0/G1 phase at 34 uM incubated for 24 hrs by flow cytometry (reference value: 70.8 %); format: functional

## COc1cccc2c1C(=O)c1c(O)c3c(c(O)c1C2=O)C[C@@](O)(C(=O)CO)C[C@@H]3O[C@H]1C[C@H](N)[C@H](O)[C@H](C)O1 [DOXORUBICIN]
HCT-15
  IC50: 800 nM
SCC-9 [1]
  Activity: 16.31%
CAL-27 [2]
  Activity: 0.7%
CAL-27 [3]
  Activity: 34.3%
CAL-27 [4]
  Activity: 4.2%
SCC-9 [5]
  Activity: 41%
SCC-9 [6]
  Activity: 51.5%
SCC-9 [7]
  Activity: 55.6%
SCC-9 [8]
  Activity: 7.1%
CAL-27 [9]
  IC50: 400 nM
CAL-27 [10]
  Activity: 58.9%
[11]
  IC50: 800 nM
CAL-27 [12]
  Activity: 59.7%
A549
  IC50: 800 nM
CAL-27 [13]
  Activity: 24.4%
SCC-9 [14]
  Activity: 0.3%
CAL-27 [15]
  Activity: 16%
SCC-9 [16]
  Activity: 29%
SCC-9 [17]
  IC50: 390 nM

## COc1c(O)c(CN2CCN(CC(=O)Nc3nc(-c4ccccc4)cs3)CC2)c2c(c1O)C1O[C@H](CO)[C@@H](O)[C@H](O)C1OC2=O (stereo partly drawn)
HCT-15
  IC50: 69700 nM
SCC-9 [18]
  Activity: 28.8%
CAL-27 [19]
  Activity: 4.8%
SCC-9 [20]
  Activity: 28%
CAL-27 [21]
  Activity: 2%
SCC-9 [22]
  Activity: 45.6%
SCC-9 [23]
  Activity: 10.3%
SCC-9 [24]
  Activity: 12.6%
CAL-27 [25]
  Activity: 10.6%
CAL-27 [26]
  Activity: 1.2%
SCC-9 [27]
  Activity: 11.8%
CAL-27 [28]
  Activity: 10.8%
SCC-9 [29]
  Activity: 20.2%
CAL-27 [30]
  Activity: 94.5%
CAL-27 [31]
  Activity: 4.1%
CAL-27 [32]
  Activity: 88.7%
SCC-9 [33]
  Activity: 16.5%
SCC-9 [34]
  Activity: 1.8%
CAL-27 [35]
  Activity: 2.2%
CAL-27 [9]
  IC50: 20700 nM
CAL-27 [36]
  Activity: 2.2%
SCC-9 [37]
  Activity: 32.4%
[11]
  IC50: > 100000 nM
A549
  IC50: > 100000 nM
CAL-27 [38]
  Activity: 4.3%
SCC-9 [39]
  Activity: 71%
SCC-9 [40]
  Activity: 42%
SCC-9 [41]
  Activity: 1.3%
CAL-27 [42]
  Activity: 2.9%
CAL-27 [43]
  Activity: 87.4%
MCF7
  IC50: > 100000 nM
CAL-27 [44]
  Activity: 85.6%
SCC-9 [17]
  IC50: 34400 nM
SCC-9 [45]
  Activity: 73.6%
